Laboratory results from PubChem BioAssay AID624467 (The Scripps Research Institute Molecular Screening Center, 2012).
Several values for one entry are separate records, joined by “and”; a condition that tells them apart may be missing. Equal entries are not always repeated. About 3,600 (1%) of roughly 360,000 compounds were called active. This is one part of a sample in which actives are shown more often than they occur. A number with no mark means an inactive call.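 The calls were made as follows: active = activation above the mean activation of all test compounds in the run plus 3 SD (cut at about 38% in these data); inactive = the rest.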

The compounds below were run against Trace amine-associated receptor 1 (Homo sapiens) (UniProt Q96RJ0) (assay: human TAAR1 agonists, primary screen, Fluo-8 calcium fluorescence, CHO RD-HGA16 cells (AID 624467)). Conditions: CHO RD-HGA16 TAAR1, Fluo-8 calcium fluorescence; at 3 µM; hits give high values; vehicle wells 0%, saturating PEA agonist 100%.
Trace amine-associated receptor 1 (Homo sapiens), sequence (Q96RJ0 whole entry, looked up): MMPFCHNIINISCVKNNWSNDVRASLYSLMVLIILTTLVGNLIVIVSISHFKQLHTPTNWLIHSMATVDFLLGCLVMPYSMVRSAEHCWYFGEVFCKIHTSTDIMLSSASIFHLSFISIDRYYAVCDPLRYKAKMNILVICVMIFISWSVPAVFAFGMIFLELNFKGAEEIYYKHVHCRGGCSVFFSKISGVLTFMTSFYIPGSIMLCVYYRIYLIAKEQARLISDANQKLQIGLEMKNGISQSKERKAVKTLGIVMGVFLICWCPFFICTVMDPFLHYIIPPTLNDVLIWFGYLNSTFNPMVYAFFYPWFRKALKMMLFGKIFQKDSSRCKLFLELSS
Summary of the method: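 test system = CHO RD-HGA16 cells carrying human TAAR1 plus Gα16 | schedule = 17-24 h seeding, 75 min 37 °C dye, 30 min RT | compound dosing = 3 µM single concentration | control set = DMSO and PEA EC100 | replicates = n 1 | signal = Fluo-8 fluorescence, 5 s baseline then 140 s kinetic read | measure = percent activation vs PEA EC100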
Compound COCCn1nnnc1C(c1cc2ccc(OC)cc2[nH]c1=O)N1CCc2ccccc2C1 (centres undefined) has an activation of 5.6%. Work on O=C(NCCc1ccccc1)C1CC1 yielded an activation of 20.1%. With CCC(Sc1nncn1C)C(=O)Nc1nnc(-c2ccc(Cl)cc2)s1 (centres undefined) the activation was 0.73%. CCCCCCn1c(CN2CCCC(C)C2)nc2c1c(=O)n(C)c(=O)n2C (centres undefined) gave an activation of 0.08%. CSc1ccccc1NC(=O)C(C)N1C(=O)c2ccccc2S1(=O)=O (centres undefined) showed an activation of 2.86%. For COc1ccccc1Cc1c(-c2ccc(Cl)cc2)nc2ccc(Cl)cn12, the activation was -1.69%. CCCCCCCCN1C(=O)[C@@H](CC(=O)N2CCN(C(=O)OCC)CC2)C[C@@]2(C(=O)OC)C1=C[C@H](C1CCCC1)O[C@@H]2C showed an activation of -2.04%. With CCCCCCc1cc2cc(-c3nnc(-c4cccc(OC)c4)o3)c(=O)oc2cc1O the activation was 16.7%. With COc1cccc(CNC(=O)c2nnn(CC(=O)Nc3cc(Cl)ccc3C)c2N)c1 the activation was 2.23%. For Cc1ccccc1C(=O)N[C@H](C(=O)N1CCC[C@H]1C(=O)NCc1ccccc1)C(C)C, the activation was 1.24%. Cc1c(C(=O)NCc2ccccc2)cnn1-c1ccccc1 gave an activation of 2.79%. COC(=O)C1=C(C)N(Cc2cccc(C(F)(F)F)c2)C(=NCc2cccc(C(F)(F)F)c2)NC1c1ccccc1C(F)(F)F (centres undefined) showed an activation of -0.1%. In the case of Cc1ccc2nc(-c3ccc(CN4CCC(n5cc(-c6ccccc6)[nH]c5=O)CC4)cc3)c(-c3ccccc3)nc2c1, the activation is reported as 1.53%. In the case of Nc1cccc2c1C(=O)N(Cc1nnc(-c3ccccc3Br)o1)C2=O, the activation is reported as 75.4% (active). O=C(NNC(=S)NC(=O)c1cn(-c2ccccc2)nc1-c1ccccc1)c1ccncc1 was tested, and the activation was 118% (active). CCCN1C(=O)C(Cc2nc3ccccc3c(=O)n2-c2ccccc2)c2cc(C)ccc21 (centres undefined) was tested, and the activation was 13.8%. For O=C1[C@@H](c2ccccc2)[C@@H](c2ccccc2)N1c1ccccc1, the activation was 3.32%. Fc1ccc(-n2c(Cc3ccccc3)nnc2SCc2nc(-c3ccc(Cl)cc3)no2)cc1 gave an activation of 2.7%. In the case of CCCOc1ccc(-c2c(C(=O)N/N=C/c3ccco3)nnn2-c2nonc2N)cc1, the activation is reported as 74.1% (active). CCCCN1C(=O)C(C)=C(C)C1OCCc1ccc(OC)c(OC)c1 (centres undefined) showed an activation of 2.56%. In the case of COCc1cc(N2CCN(C(=O)OC(C)(C)C)C[C@@H]2C)ccc1N1CCN(Cc2ccccc2)[C@H](C)C1, the activation is reported as -1.74%. C=CC1=CCN(S(=O)(=O)C(C)(C)C)[C@@H]1CCO gave an activation of 3.56%. In the case of COc1ccc(CC(N)c2csc(NC(=O)Cc3ccccc3)n2)cc1 (centres undefined), the activation is reported as 56.1% (active). For Cc1onc(-c2ccccc2)c1C(=O)NNC(=S)NC(=O)c1ccc(F)cc1, the activation was 112% (active). In the case of NC(Cc1ccccc1)c1csc(Nc2cc(Oc3ccccc3)ncn2)n1 (centres undefined), the activation is reported as 69.5% (active). For CCOC(=O)CNC(=O)N(C)[C@H]1C[C@H]2c3[nH]c4c(-c5ccc6c(c5)OCO6)cccc4c3CCN2C(=O)[C@H]1[C@H](C)O, the activation was 11.6%. NCCCNC(=S)NCCCN(Cc1ccc(Cl)cc1)c1ccc(Br)cn1 was tested, and the activation was 24.3%. For CC1CCc2sc3nc(N4CCN(CCO)CC4)n4ncnc4c3c2C1 (centres undefined), the activation was 13.3%. O=C(/C=C(O)/C=C/c1ccc(O)cc1)/C=C/c1ccc(O)cc1 was tested, and the activation was 63.8% (active). For CC(=O)c1ccc(Nc2nc(C(N)c3ccccc3)cs2)cc1 (centres undefined), the activation was 4.52%. In the case of CC(C)C(=O)Nc1nnc(SCC(=O)N2C(C)CCCC2C)s1 (centres undefined), the activation is reported as 2.6%. Compound COc1cccc(CNC(=O)[C@H]2CCCN2C(=O)[C@H]2CCCN2C(=O)C2CCCCC2)c1 has an activation of 2.02%. For O=C(Cc1ccc(Cl)cc1)NC(=S)Nc1ccccc1O, the activation was 138% (active). Work on Cc1ccc(C)n1-c1ccncc1 yielded an activation of 2.15%. CCOc1ccc(Br)cc1S(=O)(=O)Nc1ccc(S(=O)(=O)Nc2cc(C)on2)cc1 showed an activation of -0.13%. CCc1nn(CCCN2CCN(c3cccc(Cl)c3)CC2)c(=O)n1CCOc1ccccc1 was tested, and the activation was 5.08% and 3.96%. CC1CCCCC1NC(=O)CSc1nnc(N)s1 (centres undefined) showed an activation of 9.77%. Compound COc1ccc(NC(=O)N(C)C[C@@H]2OCCCC[C@@H](C)Oc3ccc(NC(=O)NC4CCCCC4)cc3C(=O)N([C@H](C)CO)C[C@@H]2C)cc1 has an activation of 0.43%. CC(=O)Nc1ccc(SC[C@H](Cc2ccccc2)N2CC[C@@H](C)CCC2=O)cc1 gave an activation of 9.24%. O=C(COc1ccc(Br)cc1F)NC1CCN(Cc2ccccc2)CC1 was tested, and the activation was 7.63%. In the case of c1ccc2c(c1)C(=NC1CCCCC1)NC2=NC1CCCCC1, the activation is reported as 83.2% (active). Compound COc1ccc(C2(C)NC(=O)N(CC(=O)c3ccc4c(c3)OCO4)C2=O)cc1 (centres undefined) has an activation of 25.5%. O=S(=O)(c1ccc(Br)c2ccccc12)N1CCOCC1 showed an activation of 3.96%. COC(=O)C1=C(C)N(Cc2cccc(C(F)(F)F)c2)C(=NCc2ccccc2)NC1c1ccccc1C(F)(F)F (centres undefined) showed an activation of 1.05%.
